How the values were obtained:
[1] = system: PC-3; assay: Cell cycle arrest in human PC3 cells assessed as accumulation at G0/G1 phase at 5 uM after 24 hrs by propidium iodide staining-based flow cytometric method (reference value: 59 to 62%); assay type: functional
[2] = Drug metabolism in human liver microsomes assessed as (1E,4E)-1-(1-sec-butyl-4-hydroxy-1H-imidazol-2-yl)-5-(2-methyl-4-(trifluoromethyl)thiazol-5-yl)penta-1,4-dien-3-one formation at 10 mM after 60 mins by UHPLC analysis; assay type: ADME, microsome
How it was run: (§1)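 Pooled human liver microsomes in potassium phosphate buffer (pH 7.4) with NADPH solutions A and B were preincubated for 5 min at 37 °C. Compound was then added from a 10 mM stock (3 μL into 300 μL total) and incubated 60 min at 37 °C. Reactions were quenched with an equal volume of methanol and centrifuged (10,000 × g, 4 min, 4 °C). Supernatant went to UHPLC–high-resolution MS for metabolite identification.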

[3] = system: CWR22R; assay: Antiproliferative activity against human 22Rv1 cells expressing androgen receptor splice variants assessed as decrease in cell viability after 5 days by trypan blue exclusion assay; assay type: functional, cell-based; details: 22Rv1, 120 h
[4] = AUC in Sprague-Dawley rat at 10 mg/kg administered via oral gavage by HPLC-MS/MS analysis; assay type: ADME, organism-based; details: in vivo
[5] = system: LNCaP; assay: Potency index, ratio of curcumin IC50 to test compound IC50 for human LNCAP cells; assay type: functional
[6] = Plasma concentration in Sprague-Dawley rat at 10 mg/kg administered via oral gavage measured after 1 day by HPLC-MS/MS analysis; assay type: ADME, organism-based
[7] = system: PC-3; assay: Cell cycle arrest in human PC3 cells assessed as accumulation at G2 phase at 5 uM after 16 hrs by propidium iodide staining-based flow cytometric method (reference value: 25 to 28%); assay type: functional
[8] = system: DU-145; assay: Antiproliferative activity against human DU145 cells assessed as decrease in cell viability after 3 days by WST assay; assay type: functional, cell-based; details: DU-145, 72 h
How it was run: (§2)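 Cells were seeded at 3,200 per well. PC-3 and LNCaP were grown in RPMI-1640 and DU-145 in EMEM, each with 10% FBS and 1% penicillin/streptomycin, at 37 °C and 5% CO2. Cells were exposed for 3 days to at least five concentrations, with DMSO as vehicle control. WST-1 reagent was then added for 3 h at 37 °C and absorbance read at 430 nm. IC50 came from linear inhibition, averaged over triplicates.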

[9] = Tmax in Sprague-Dawley rat at 10 mg/kg administered via oral gavage by HPLC-MS/MS analysis; assay type: ADME, organism-based; details: in vivo
[10] = system: PC-3; assay: Antiproliferative activity against human PC3 cells assessed as decrease in cell viability after 3 days by WST assay; assay type: functional, cell-based; details: PC-3, 72 h; how it was run: as §2
[11] = system: PC-3; assay: Induction of apoptosis in human PC3 cells assessed as viable cells at 15 uM after 16 hrs by F2N12S/CYTOX AADvanced double staining-based flow cytometric method (reference value: 95%); assay type: functional; details: PC-3, 16 h, read-out: Activity
[12] = system: PC-3; assay: Induction of apoptosis in human PC3 cells assessed as viable cells at 10 uM after 16 hrs by F2N12S/CYTOX AADvanced double staining-based flow cytometric method (reference value: 95%); assay type: functional; details: PC-3, 16 h, read-out: Activity
[13] = system: PC-3; assay: Induction of apoptosis in human PC3 cells assessed as early apoptotic cells at 5 uM after 16 hrs by F2N12S/CYTOX AADvanced double staining-based flow cytometric method (reference value: 2%); assay type: functional
[14] = Drug metabolism in human liver microsomes assessed as (1Z,4E)-5-(1-sec-butyl-1H-imidazol-2-yl)-1-hydroxy-1-(2-methyl-4-(trifluoromethyl)thiazol-5-yl)penta-1,4-dien-3-one formation at 10 mM after 60 mins by UHPLC analysis; assay type: ADME, microsome; how it was run: as §1
[15] = Antiproliferative activity against human LNCaP95 cells expressing androgen receptor splice variants assessed as decrease in cell viability after 5 days by trypan blue exclusion assay; assay type: functional, cell-based; details: LNCaP-95, 120 h
[16] = Drug metabolism in human liver microsomes assessed as (1Z,4E)-1-(1-sec-butyl-1H-imidazol-2-yl)-1-hydroxy-5-(2-methyl-4-(trifluoromethyl)thiazol-5-yl)penta-1,4-dien-3-one formation at 10 mM after 60 mins by UHPLC analysis; assay type: ADME, microsome; how it was run: as §1
[17] = system: PWR-1E; assay: Potency index, ratio of curcumin IC50 to test compound IC50 for human PWR-1E cells expressing androgen receptor and PSA; assay type: functional
[18] = system: PC-3; assay: Induction of apoptosis in human PC3 cells assessed as late apoptotic/necrotic cells at 40 uM after 16 hrs by F2N12S/CYTOX AADvanced double staining-based flow cytometric method (reference value: 3%); assay type: functional
[19] = system: PC-3; assay: Induction of apoptosis in human PC3 cells assessed as late apoptotic/necrotic cells at 5 uM after 16 hrs by F2N12S/CYTOX AADvanced double staining-based flow cytometric method (reference value: 3%); assay type: functional
[20] = system: PC-3; assay: Induction of apoptosis in human PC3 cells assessed as viable cells at 5 uM after 16 hrs by F2N12S/CYTOX AADvanced double staining-based flow cytometric method (reference value: 95%); assay type: functional; details: PC-3, 16 h, read-out: Activity
[21] = system: PC-3; assay: Potency index, ratio of curcumin IC50 to test compound IC50 for human PC3 cells; assay type: functional
[22] = system: PWR-1E; assay: Antiproliferative activity against human PWR-1E cells expressing androgen receptor and PSA assessed as decrease in cell viability after 3 days by WST assay; assay type: functional, cell-based; details: 72 h
How it was run: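 Non-malignant prostate epithelial PWR-1E (adenovirus 12/SV40-immortalized) was seeded at 5,000 per well. Cells were exposed for 3 days at 37 °C in a CO2 incubator to at least five concentrations, with DMSO as vehicle control. WST-1 reagent was then added for 3 h at 37 °C and absorbance read at 430 nm. IC50 came from linear inhibition, as the mean of triplicate determinations.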

[23] = system: PC-3; assay: Induction of apoptosis in human PC3 cells assessed as late apoptotic/necrotic cells at 20 uM after 16 hrs by F2N12S/CYTOX AADvanced double staining-based flow cytometric method (reference value: 3%); assay type: functional
[24] = system: PC-3; assay: Induction of apoptosis in human PC3 cells assessed as viable cells at 40 uM after 16 hrs by F2N12S/CYTOX AADvanced double staining-based flow cytometric method (reference value: 95%); assay type: functional; details: PC-3, 16 h, read-out: Activity
[25] = Plasma concentration in Sprague-Dawley rat at 10 mg/kg administered via oral gavage measured at 1 hr by HPLC-MS/MS analysis; assay type: ADME, organism-based
[26] = system: Rattus norvegicus; assay: Acute toxicity in Sprague-Dawley rat at 10 mg/kg administered via oral gavage; assay type: organism-based; details: in vivo
How it was run: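 Male Sprague-Dawley rats (250–300 g, n = 4) each received a single 10 mg/kg oral gavage dose. The vehicle was 5% DMSO, 40% polyethylene glycol 400 and 55% saline. Blood was drawn from the lateral tail vein at 1, 3, 6 and 24 h for plasma drug levels. Toxicity was scored as observed deaths after dosing.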

[27] = Cmax in Sprague-Dawley rat at 10 mg/kg administered via oral gavage by HPLC-MS/MS analysis; assay type: ADME, organism-based; set-up: dose 10 mg/kg, route oral; details: in vivo
[28] = system: PC-3; assay: Induction of apoptosis in human PC3 cells assessed as late apoptotic/necrotic cells at 30 uM after 16 hrs by F2N12S/CYTOX AADvanced double staining-based flow cytometric method (reference value: 3%); assay type: functional
[29] = system: DU-145; assay: Potency index, ratio of curcumin IC50 to test compound IC50 for human DU145 cells; assay type: functional

Question: Which Activity [1] does the source give for CCC(C)n1ccnc1/C=C/C(=O)/C=C/c1sc(C)nc1C(F)(F)F (centres undefined) here?
Answer: 66%

Question: And the Drug metabolism [2]?
Answer: Metabolite_Detected

Question: And the IC50 [3]?
Answer: 850 nM

Question: And the AUC [4]?
Answer: 24700 ng·h/mL

Question: What about the “Ratio IC50” value [5] of the same molecule?
Answer: 62

Question: And the concentration at 24 h [6]?
Answer: 230 ng/mL

Question: And the Activity [7]?
Answer: 18%

Question: And the IC50 [8]?
Answer: 350 nM

Question: And the Tmax [9]?
Answer: 6 h

Question: And the IC50 [10]?
Answer: 230 nM

Question: And the viability at 15 µM [11]?
Answer: 54%

Question: What about the viability at 10 µM [12] of the same molecule?
Answer: 49%

Question: And the Activity [13]?
Answer: 11%

Question: What about the Drug metabolism [14] of the same molecule?
Answer: Metabolite_Detected

Question: And the IC50 [15]?
Answer: 370 nM

Question: And the Drug metabolism [16]?
Answer: Metabolite_Detected

Question: What about the “Ratio IC50” value [17] of the same molecule?
Answer: 81

Question: What about the Activity [18] of the same molecule?
Answer: 53%

Question: And the Activity [19]?
Answer: 39%

Question: And the viability at 5 µM [20]?
Answer: 50%

Question: And the “Ratio IC50” value [21]?
Answer: 110

Question: What about the IC50 [22] of the same molecule?
Answer: 110 nM

Question: And the Activity [23]?
Answer: 23%

Question: What about the viability at 40 µM [24] of the same molecule?
Answer: 22%

Question: What about the concentration at 1 h [25] of the same molecule?
Answer: 361 ng/mL

Question: And the Activity [26]?
Answer: Non-Toxic

Question: What about the Cmax [27] of the same molecule?
Answer: 5.27 µM

Question: And the Activity [28]?
Answer: 46%

Question: And the “Ratio IC50” value [29]?
Answer: 75

From ChEMBL document CHEMBL4190216, “Asymmetric 1,5-diarylpenta-1,4-dien-3-ones: Antiproliferative activity in prostate epithelial cell models and pharmacokinetic studies” (Eur J Med Chem, 2017)
